Experimental data gathered from unrelated publications.
Compare with care: the assays were run in different laboratories.
Cell line: HeLa
Observed: cell growth or viability

| SMILES | test | conditions | IC50 |
| --- | --- | --- | --- |
| [Cl-].[Cl-].[Co+2] | MTT | 48 h | > 150 µM |
| CSc1ccc(NC(=S)NN)cc1 | – | 72 h | 18 µg/mL |
| COc1c2c(cc3c1OCO3)[C@]13C=C[C@H](OC)C[C@@H]1[N@](C2)C[C@H]3OC(=O)c1ccc2ccccc2c1 | WST-1 | 48 h | > 10 µM |
| C[C@]12CCC(=O)C[C@@H]1CC[C@@H]1[C@@H]2CC[C@@]2(C)[C@H]1CC[C@]2(C)O | MTT | 24 h | 27.6 µM |
| Nc1cc(I)c(I)cc1N | – | 72 h | 15 µM |
| O=C(Cc1ccc2ccccc2c1)N[C@@H](Cc1ccccc1)C(=O)N[C@@H](Cc1ccccc1)C(=O)N[C@@H](Cc1ccc(OP(=O)(O)O)cc1)C(=O)O | MTT | 48 h | > 500 µM |
| N#Cc1ccc(NC(=S)NN)cc1 | – | 72 h | 11 µg/mL |
| CC[C@@]1(OC(=O)[C@@H]2CCCN2)C(=O)OCc2c1cc1n(c2=O)Cc2cc3cc4c(cc3nc2-1)OCO4 | MTT | – | 0.2 µM |
| N#Cc1ccc(NC(=S)NN=Cc2ccc([N+](=O)[O-])cc2)cc1 | – | 72 h | 142 µg/mL |
| CC[C@@]1(OC(=O)Cc2c(C)n(C(=O)c3ccc(Cl)cc3)c3ccc(OC)cc23)C(=O)OCc2c1cc1n(c2=O)Cc2cc3cc4c(cc3nc2-1)OCO4 | MTT | – | 0.306 µM |
| COc1cc(C(=O)c2cc3c(-c4ccccc4)c(OC)ccc3o2)cc(OC)c1OC | – | – | 25 µM |
| CC[C@@]1(OC(=O)[C@H](C)N)C(=O)OCc2c1cc1n(c2=O)Cc2cc3cc4c(cc3nc2-1)OCO4 | MTT | – | 0.103 µM |
| Nc1cc(Cl)c(Cl)cc1N | – | 72 h | 50 µM |
| CC[C@@]1(OC(=O)[C@@H](N)C(C)C)C(=O)OCc2c1cc1n(c2=O)Cc2cc3cc4c(cc3nc2-1)OCO4 | MTT | – | 0.114 µM |
| CC(C)[C@]12O[C@H]1[C@@H]1O[C@]13[C@]1(O[C@H]1C[C@H]1C4=C(CC[C@@]13C)C(=O)OC4)[C@@H]2O | thymidine uptake | 3 h | 0.041 µM |
| CC[C@@]1(O)C(=O)OCc2c1cc1n(c2=O)Cc2cc3cc4c(cc3nc2-1)OCO4 | MTT | 72 h | 0.026 µM |
| COc1ccc(C=NNC(=S)Nc2ccc(C#N)cc2)cc1 | – | 72 h | 31 µg/mL |
| CC[C@@]1(OC(=O)C(C)c2ccc(CC(C)C)cc2)C(=O)OCc2c1cc1n(c2=O)Cc2cc3cc4c(cc3nc2-1)OCO4 (stereo partly shown) | MTT | – | > 5 µM |
| COc1c2c(cc3c1OCO3)[C@]13C=C[C@H](OC)C[C@@H]1[N@](C2)C[C@H]3OC(=O)c1ccoc1 | WST-1 | 48 h | > 10 µM |
